Measurements published in ChEMBL document CHEMBL1145287, “Docking and 3-D QSAR studies on indolyl aryl sulfones. Binding mode exploration at the HIV-1 reverse transcriptase non-nucleoside binding site and design of highly active N-(2-hydroxyethyl)carboxamide and N-(2-hydroxyethyl)carbohydrazide derivatives” (J Med Chem, 2005).

Tests used:
Settings in all cases: Homo sapiens
[1] = tested on: MT4; experiment: (§1) Concentration required for 50% protection of infected MT-4 cells from wtIIIB-HIV-1-induced cytopathogenicity was determined by the MTT method; assay type: functional, cell-based
How it was run: (§2)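 MT-4 cells (1 × 10⁴/well, RPMI 1640 with 10% FCS, 37 °C, 5% CO₂) were infected with HIV-1 IIIB (H9/IIIB supernatant) at an inoculum causing complete cytopathicity by day 4, across graded compound concentrations. Viability was read by MTT, with cytotoxicity run in parallel on mock-infected cells. Concentration giving 50% protection reported as the mean of three experiments.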

[2] = tested on: MT4; experiment: Protection of infected MT-4 cells from wtIIIB-HIV-1-induced cytopathogenicity; assay type: functional, cell-based; how it was run: as §2
[3] = tested on: MT4; experiment: as §1; assay type: functional, cell-based; remark: listed apart in the source
How it was run: (§3)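 MT-4 cells (1 × 10⁴/well, RPMI 1640 + 10% FCS) exposed to serial compound dilutions (200 mM DMSO stock diluted in medium), infected with enough virus to give full cytopathicity by day 4; wt IIIB from H9/IIIB supernatant, Y181C and K103N–Y181C from NNRTI-selected passages.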

[4] = tested on: C8166; experiment: Compound concentration required to reduce the amount of p24 by 90% in wtIIIBinfected C8166 cells; assay type: functional
How it was run: (§4)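 Acute infection of C8166 cells (1 × 10⁴/well, RPMI 1640 with 10% FCS, 37 °C, 5% CO₂) by HIV-1 IIIB from persistently infected H9/IIIB supernatant, with a virus inoculum sized to cause complete cytopathicity at day 4, in the presence of serially diluted compound (DMSO stock diluted in medium). p24 antigen was measured by immunoenzymatic kit. Concentration giving 90% reduction of p24 reported.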

[5] = tested on: MT4; experiment: Compound concentration required to achieve 50% protection of infected MT-4 cells from Y181C strain was determined by the MTT method; assay type: functional, cell-based; how it was run: as §3
[6] = tested on: MT4; experiment: Concentration required to achieve 50% protection of infected MT-4 cells from Y181C-HIV-1 strain; assay type: functional, cell-based; how it was run: as §3
[7] = tested on: MT4; experiment: Concentration required to achieve 50% protection of infected MT-4 cells from K103N-Y181C; assay type: functional, cell-based; how it was run: as §3
[8] = tested on: C8166; experiment: Concentration required to reduce the amount of p24 by 90% in C8166 cells infected with an efavirenz-resistant strain EFVR; assay type: functional
How it was run: (§5)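 C8166 cells (1 × 10⁴/well) with serial compound dilutions (200 mM DMSO stock diluted in medium), infected with K103R/V179D/P225H virus selected from IIIB by passage in C8166 cells with efavirenz up to 2 μM (stock 3.0 × 10⁵ CCID₅₀/mL); 37 °C incubation; p24 measured by immunoenzymatic kit; value = concentration giving 90% p24 reduction.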

[9] = tested on: C8166; experiment: Concentration required to reduce the amount of p24 by 90% in wtIIIB-HIV-1-infected C8166 cells; assay type: functional; how it was run: as §4
[10] = tested on: MT4; experiment: Compound concentration required to achieve 50% protection of infected MT-4 cells from K103N-Y181C strain was determined by the MTT method; assay type: functional, cell-based; how it was run: as §3
[11] = tested on: C8166; experiment: Compound concentration required to reduce the amount of p24 by 90% in C8166 cells infected with an efavirenz-resistant strain EFVR carrying mutations K103R, V179D, and P225H; assay type: functional; how it was run: as §5

Compound	EC50 [2] [nM]	further results
O=[N+]([O-])c1ccc(Cl)c(S(=O)(=O)n2ccc3ccccc32)c1	–	EC50 [1]: 6030 nM
O=Cc1cc2cc(Cl)ccc2n1S(=O)(=O)c1ccccc1	> 75000	–
CCOC(=O)C(=O)c1cc2ccccc2n1S(=O)(=O)c1cc(Cl)ccc1N	1800	–
NNC(=O)C(=O)c1cc2ccccc2n1S(=O)(=O)c1ccccc1	> 200000	–
NC(=O)c1c(C=O)n(S(=O)(=O)c2ccccc2)c2ccc(Cl)cc12	≥ 200000	–
CCOC(=O)C(=O)c1cc2cc(Cl)ccc2n1S(=O)(=O)c1ccc(C)cc1	> 200000	–
CCOC(=O)C(=O)c1cc2ccccc2n1S(=O)(=O)c1ccc(Cl)cc1	> 100000	–
CCOC(=O)c1c(C=O)n(S(=O)(=O)c2ccccc2)c2ccccc12	> 32000	–
Cc1cc(C)cc(S(=O)(=O)c2c(C(=O)NNCCO)[nH]c3ccc(Cl)cc23)c1	1	EC50 [3]: 1 nM; EC90 [4]: 6 nM; EC50 [5]: 30 nM; EC50 [6]: 30 nM; EC50 [7]: 10 µM; EC90 [8]: 200 nM; EC90 [9]: 6 nM; EC50 [1]: 1 nM; EC50 [10]: 10 µM; EC90 [11]: 200 nM
CCOC(=O)c1c(C=O)n(S(=O)(=O)c2ccccc2)c2ccc(Cl)cc12	> 42000	–
CCOC(=O)C(=O)c1cc2cc(Cl)ccc2n1S(=O)(=O)c1cc(Cl)ccc1N	8300	–
CC(C)OC(=O)c1c(C=O)n(S(=O)(=O)c2ccccc2)c2ccccc12	> 54000	–
Cc1ccc(Sc2c(C(=O)NNCCO)[nH]c3ccc(Cl)cc23)c(C)c1	–	EC50 [1]: 2290 nM
NC(=O)C(=O)c1cc2ccccc2n1S(=O)(=O)c1ccccc1	15000	–
O=C(NCCO)c1[nH]c2ccc(Cl)cc2c1Sc1ccccc1	–	EC50 [1]: 129 nM
Cc1cccc(S(=O)(=O)c2c(C(=O)NNCCO)[nH]c3ccc(Cl)cc23)c1	–	EC50 [1]: 10 nM
NC(=O)c1[nH]c2ccc(Cl)cc2c1S(=O)(=O)c1ccc(Cl)cc1	11	–
NC(=O)c1[nH]c2ccc(Cl)cc2c1Sc1ccccc1	20	–
Cc1cc(C)cc(S(=O)(=O)c2c(C(N)=O)[nH]c3ccc(C(C)O)cc23)c1 (stereo unspecified)	25	–
NNC(=O)c1[nH]c2ccc(Cl)cc2c1S(=O)(=O)c1cc(Cl)ccc1N	300	–
NC(=O)c1[nH]c2ccccc2c1S(=O)(=O)c1cc(Cl)ccc1N	300	–

Compound	EC50 [2] [nM]	further results
CCOC(=O)c1[nH]c2ccccc2c1S(=O)(=O)c1cc(Cl)ccc1N	2500	–
NC(=O)c1[nH]c2ccc(Cl)cc2c1Sc1cc(Cl)ccc1N	1600	–
NC(=O)c1[nH]c2ccc(Cl)cc2c1S(=O)(=O)c1cc(Cl)ccc1N	40	–
Cc1cc(C)cc(Sc2c(C(N)=O)[nH]c3ccc(Cl)cc23)c1	6	–
CCOC(=O)c1[nH]c2ccccc2c1S(=O)(=O)c1ccccc1	3700	–
NC(=O)c1[nH]c2ccccc2c1Sc1ccccc1	1400	–
CCOC(=O)c1[nH]c2ccccc2c1Sc1ccccc1	1400	–
NNC(=O)c1[nH]c2ccc(Cl)cc2c1Sc1cc(Cl)ccc1N	> 13000	–
CCOC(=O)c1[nH]c2ccccc2c1Sc1cc(Cl)ccc1N	≥ 200000	–
NC(=O)c1[nH]c2ccc(Cl)cc2c1Sc1ccc(Cl)cc1	3100	–
CC(C)c1ccc(S(=O)(=O)c2c(C(N)=O)[nH]c3ccc(Cl)cc23)cc1	80	–
Cc1ccc(S(=O)(=O)c2c(C(N)=O)[nH]c3ccc(Cl)cc23)c(C)c1	4	–
Nc1cc(Cl)ccc1S(=O)(=O)n1ccc2ccccc21	–	EC50 [1]: 74100 nM
O=[N+]([O-])c1ccc(Cl)cc1S(=O)(=O)n1ccc2ccccc21	–	EC50 [1]: 3980 nM
O=[N+]([O-])c1cc(Cl)ccc1S(=O)(=O)n1ccc2ccccc21	–	EC50 [1]: 15800 nM
CCOC(=O)C(=O)c1cc2cc(Cl)ccc2n1S(=O)(=O)c1ccccc1	> 200000	–
NC(=O)C(=O)c1cc2cc(Cl)ccc2n1S(=O)(=O)c1ccccc1	66600	–
CCOC(=O)C(=O)c1cc2ccccc2n1S(=O)(=O)c1ccccc1[N+](=O)[O-]	1800	–
O=Cc1cc2ccccc2n1S(=O)(=O)c1ccccc1	> 150000	–
Cc1cc(C)cc(S(=O)(=O)c2c(C(=O)NCCO)[nH]c3ccc(Cl)cc23)c1	1	EC50 [3]: 1 nM; EC90 [4]: 5 nM; EC50 [5]: 10 nM; EC50 [6]: 10 nM; EC50 [7]: 0.5 µM; EC90 [8]: 100 nM; EC90 [9]: 5 nM; EC50 [1]: 1 nM; EC50 [10]: 0.5 µM; EC90 [11]: 100 nM
